Here are results for 32 compounds from ChEMBL document CHEMBL1135806, “Synthesis, biological evaluation, and quantitative structure-activity relationship analysis of new Schiff bases of hydroxysemicarbazide as potential antitumor agents” (J Med Chem, 2002).

This assay deals with L1210. The assay is described as follows: Activity against lymphocytic murine leukemia cell line L1210 using MTS/PES microculture tetrazolium assay. Format: functional, cell-based. Particulars: Mus musculus. Put shortly:
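L1210 cells kept in RPMI-1640 with 10% FBS and penicillin/streptomycin, 37 °C, 5% CO2. Seeded at 1×10^5/mL. DMSO stocks diluted in medium to six concentrations, 2×10⁻³ to 1×10⁻⁸ M, in triplicate; final DMSO 1% at top dose, otherwise <0.25%. Incubated 65 h, then MTS/PES for 3 h, A490. Inhibition relative to DMSO control; IC50 by probit regression; repeated at least twice.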
For orientation: IC50 means the concentration that inhibits the measured activity by half. Low values mean higher potency, high ones lower potency. As to `O=C(NO)N/N=C/c1cccc([N+](=O)[O-])c1`, half-maximal inhibition (IC50) was put at 399 µM.

In turn, `CC(=O)Nc1ccc(/C=N/NC(=O)NO)cc1` displayed an IC50 of 944 µM. Compared with the last compound, the IC50 is about 2.4-fold higher.

The compound `COc1ccc(/C=N/NC(=O)NO)cc1` displayed an IC50 of 317 µM.

Take `O=C(NO)N/N=C/c1ccc(O)c(O)c1O`: the IC50 came out at 2.7 µM.

Regarding `O=C(NO)N/N=C/c1c2ccccc2c(Cl)c2ccccc12`, it took 5.4 µM to reach half-maximal inhibition (IC50).

`O=C(NO)N/N=C/c1ccc2c(c1)OCCO2`: the IC50 is 178 µM.

In turn, `Cc1c2ccccc2c(/C=N/NC(=O)NO)c2ccccc12` yielded an IC50 of 4.4 µM. This IC50 lies about 40-fold lower than the previous one.

The compound `O=C(NO)N/N=C/c1c[nH]c2ccccc12` had a concentration for half-maximal inhibition (IC50) of 477 µM.

In turn, `O=C(NO)N/N=C/c1ccc(OCc2ccccc2)cc1` showed an IC50 of 48.1 µM.

As for `O=C(NO)N/N=C/c1ccc([N+](=O)[O-])s1`, the concentration for half-maximal inhibition (IC50) is 10.6 µM.

On to `O=C(NO)N/N=C/c1cc(Br)ccc1O`, for which the midpoint of inhibition, the IC50, lay at 10.1 µM.

The compound `N#Cc1ccc(/C=N/NC(=O)NO)cc1` displayed a 50% inhibitory concentration (IC50) of 208 µM.

The compound `COc1cccc(/C=N/NC(=O)NO)c1` returned an IC50 of 369 µM.

`COc1ccc(OC)c(/C=N/NC(=O)NO)c1` registered an IC50 of 30.1 µM.

`O=C(NO)N/N=C/c1ccc(-c2ccccc2)cc1`: the 50% inhibitory concentration (IC50) was 42.7 µM.

In turn, `COc1ccc(/C=N/NC(=O)NO)c(O)c1` showed a half-inhibitory concentration (IC50) of 60.2 µM.

Turning to `CC(C)c1ccc2occ(/C=N/NC(=O)NO)c(=O)c2c1`, half-maximal inhibition (IC50) was put at 32.2 µM. Against the preceding compound, the IC50 is about 1.9-fold lower.

`O=C(NO)N/N=C/c1cccc(C(F)(F)F)c1` displayed an IC50 of 39.5 µM. The IC50 values of the last two compounds are within 1.5-fold of each other.

With `Cc1cccc(/C=N/NC(=O)NO)n1`, the IC50 was determined as 891 µM.

As for `NNC(=O)NO`, the IC50 worked out at 282 µM.

With `O=C(NO)N/N=C/c1cc(Br)cc(Br)c1O`, half-maximal inhibition (IC50) required 7.2 µM.

The compound `O=C(NO)N/N=C/c1ccc(O)cc1O` came in with an IC50 of 131 µM.

Consider `O=C(NO)N/N=C/c1cc([N+](=O)[O-])cc([N+](=O)[O-])c1O`, for which 821 µM corresponded to half-maximal inhibition (IC50).

`COc1cc(Br)cc(/C=N/NC(=O)NO)c1O` had an IC50 of 37.7 µM.

Take `CN(C)c1ccc(/C=N/NC(=O)NO)cc1`: the IC50 was 446 µM.

For `O=C(NO)N/N=C/c1cccnc1`, inhibition was half-maximal at 607 µM (IC50). This IC50 and that of the compound before are within 1.5-fold of each other.

With `O=C(NO)N/N=C/c1cccc(I)c1`, the IC50 was determined as 80.4 µM.

With `O=C(NO)N/N=C/c1coc2c(Cl)cc(Cl)cc2c1=O`, the midpoint of inhibition, the IC50, lay at 28.2 µM.

The compound `O=C(NO)N/N=C/c1cc(I)cc(I)c1O` registered an IC50 of 4.7 µM. Against the preceding compound, the IC50 is about 6-fold lower.

In turn, `O=C(NO)N/N=C/c1cc(Cl)cc(Cl)c1O` displayed a half-inhibitory concentration (IC50) of 6.5 µM.

For the compound `COc1cc(O)c(/C=N/NC(=O)NO)c(OC)c1`, the concentration for half-maximal inhibition (IC50) is 91.4 µM. Against the preceding compound, the IC50 is about 14-fold higher.

With `NNC(N)=O` [HYDRAZINECARBOXAMIDE], the IC50 was greater than 2190 µM.
